# ChEMBL document CHEMBL1127752, “Synthesis and antitumor activity of novel mitomycin derivatives containing functional groups at the C-6-methyl position” (J Med Chem, 1994)
# Key:
# HeLa [1] = assay: In vitro anticellular activity tested against HeLa S3 cells; format: functional, cell-based; conditions: Homo sapiens
# In short: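 HeLa S3 cells seeded on day 0, then exposed to drug for 1 h on day 1; anticellular activity determined by a previously described method.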
# Mus musculus [2] = assay: In vivo antitumor activity against lymphatic leukemia P388 cells resistant to mitomycin C (MMC) was measured as maximal increase in life span of the treated mice at optimal dose of 25 mg/kg; format: functional
# CCRF S-180 [3] = assay: Optimal dose towards sarcoma 180 cells, inoculated subcutaneously to the axillary region of ddY mice; format: functional, Mus musculus
# In short: (§1)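 Sarcoma 180 cells implanted sc in the axillary region of ddY mice on day 0; compounds given iv on day 1. Tumor volume compared treated versus control (T/C). 50% growth-inhibitory dose calculated from the dose-response curve; optimal dose also recorded.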
# Mus musculus [4] = assay: In vivo antitumor activity against lymphatic leukemia P388 cells sensitive to mitomycin C (MMC) was measured as maximal increase in life span of the treated mice at optimal dose of 25 mg/kg; format: functional
# Mus musculus [5] = assay: Effective dose that gave 50% inhibition of tumor growth was calculated towards sarcoma 180 cells which were inoculated subcutaneously to the axillary region of ddY mice; format: functional; conditions: Mus musculus, 180, sc; in short: as §1
# Mus musculus [6] = assay: In vivo antitumor activity against lymphatic leukemia P388 cells resistant to mitomycin C (MMC) was measured as maximal increase in life span of the treated mice at optimal dose of 1.0-4.0 mg/kg; format: functional
# HeLa [7] = assay: In vitro anticellular activity against HeLa S3 cells; 0.59-1.1; format: functional, cell-based; conditions: Homo sapiens
# HeLa [8] = assay: In vitro anticellular activity against HeLa S3 cells; 0.82-1.4; format: functional, cell-based; conditions: Homo sapiens
# Mus musculus [9] = assay: In vivo antitumor activity against lymphatic leukemia P388 cells sensitive to mitomycin C (MMC) was measured as maximal increase in life span of the treated mice at optimal dose of 1.0-6.0 mg/kg; 38-84; format: functional
# Mus musculus [10] = assay: Tumor volume was calculated against sarcoma 180 cells which were inoculated subcutaneously to the axillary region of ddY mice; 0.28-0.46
# Mus musculus [11] = assay: Effective dose that gave 50% inhibition of tumor growth was calculated towards sarcoma 180 cells which were inoculated subcutaneously to the axillary region of ddY mice; 1.9-3.7; format: functional; conditions: Mus musculus, 180, sc
# Mus musculus [12] = assay: Optimal dose was calculated towards sarcoma 180 cells which were inoculated subcutaneously to the axillary region of ddY mice; 4.0-6.0; format: functional
# Mus musculus [13] = assay: The in vivo antitumor activity against lymphatic leukemia P388 cells resistant to mitomycin C (MMC) in mice was measured as maximal increase in life span of the treated mice at optimal dose of 3.1 mg/kg; format: functional
# Mus musculus [14] = assay: In vivo antitumor activity against lymphatic leukemia P388 cells sensitive to mitomycin C (MMC) was measured as maximal increase in life span of the treated mice at optimal dose of 3.1 mg/kg; format: functional
# Mus musculus [15] = assay: In vivo antitumor activity against lymphatic leukemia P388 cells resistant to mitomycin C (MMC) was measured as maximal increase in life span of the treated mice at optimal dose of 9.0 mg/kg; format: functional
# Mus musculus [16] = assay: In vivo antitumor activity against lymphatic leukemia P388 cells resistant to mitomycin C (MMC) was measured as maximal increase in life span of the treated mice at optimal dose of 6.0 mg/kg; format: functional
# CCRF S-180 [17] = assay: Tumor volume of sarcoma 180 cells which were inoculated […] to the axillary region of ddY mice, after treatment; format: functional, Mus musculus
smiles,measurement,setting,value
CO[C@@]12[C@H](COC(N)=O)C3=C(C(=O)C(COC(C)C)=C(N)C3=O)N1C[C@@H]1N[C@@H]12,IC50,HeLa [1],2.5 µM
same,ILS at 25 mg/kg,Mus musculus [2],> 97%
same,OD,CCRF S-180 [3],50 mg/kg
same,ILS at 25 mg/kg,Mus musculus [4],55%
same,ED50,Mus musculus [5],15 mg/kg
CO[C@@]12[C@H](COC(N)=O)C3=C(C(=O)C(C)=C(N)C3=O)N1C[C@@H]1N[C@@H]12 [MITOMYCIN],ILS,Mus musculus [6],23%
same,IC50,HeLa [7],1.1 µM
same,IC50,HeLa [8],1.4 µM
same,ILS,Mus musculus [9],84%
same,T/C,Mus musculus [10],0.46
same,ED50,Mus musculus [11],3.7 mg/kg
same,OD,Mus musculus [12],6 mg/kg
CO[C@@]12[C@H](COC(N)=O)C3=C(C(=O)C(CSc4nccs4)=C(N)C3=O)N1C[C@@H]1N[C@@H]12,IC50,HeLa [1],1.4 µM
same,OD,CCRF S-180 [3],13 mg/kg
same,ILS at 3.1 mg/kg,Mus musculus [13],26%
same,ILS at 3.1 mg/kg,Mus musculus [14],49%
same,ED50,Mus musculus [5],8.9 mg/kg
CO[C@@]12[C@H](COC(N)=O)C3=C(C(=O)C(CSc4nncn4C)=C(N)C3=O)N1C[C@@H]1N[C@@H]12,IC50,HeLa [1],2.5 µM
same,OD,CCRF S-180 [3],46 mg/kg
same,ILS at 9 mg/kg,Mus musculus [15],> 71%
same,ED50,Mus musculus [5],39 mg/kg
C=CCSCC1=C(N)C(=O)C2=C(C1=O)N1C[C@@H]3N[C@@H]3[C@]1(OC)[C@@H]2COC(N)=O,ILS at 6 mg/kg,Mus musculus [16],33%
same,IC50,HeLa [1],2.3 µM
same,OD,CCRF S-180 [3],14 mg/kg
same,T/C,CCRF S-180 [17],0.77 min
